# Measured values pooled from the literature.
# Cnr2: Cannabinoid receptor 2 (Cnr2, Mus musculus, UniProt P47936)
# CTSL: Procathepsin L (CTSL, Homo sapiens, UniProt P07711)
# G protein-coupled receptor 88: G protein-coupled receptor 88 (Homo sapiens, UniProt Q9GZN0)
# mreB: mreB (Escherichia coli, UniProt P0A9X4)
# pol: pol (Feline immunodeficiency virus, UniProt P16088)
SMILES,target,test,system,setting,measurement,value
CCOC(=O)C(CC)(CCCSCCOCCOCCOCCOCCNC(=O)OC(C)(C)C)NC(=O)c1ccc(C2CC2)c(Cc2ccc(F)cc2)n1 (stereo not drawn),Cnr2,"cAMP, agonist",,,EC50,31 nM
CCOC(=O)c1c(NCc2ccc(SC)cc2)c2cccc(C)c2[nH]c1=O,"Anoctamin-2 (ANO2, Homo sapiens, UniProt Q9NQ90)","ion flux, inhibitor",,,IC50,0.99 µM
Cc1nonc1Cn1nnc2c(N3CC[C@H](O)C3)nc(C(C)(C)C)nc21,Cnr2,"ligand displacement, radioligand",,cell membranes,Ki,0.061 µM
CC[C@H](NC(=O)OCc1ccccc1)C(=O)N[C@H](C(=O)N[C@@H](Cc1ccccc1)C(=O)N(C)N(C#N)CCC(N)=O)C(C)(C)C,CTSL,"enzyme activity, inhibitor",,,Ki,0.123 µM
CC[C@H](C)COc1ccc([C@@H](CO)C(=O)N[C@H](C)c2ccccc2)cc1,G protein-coupled receptor 88,"cAMP, agonist, TR-FRET",,,EC50,2000 nM
CC(N)c1cc2cc(Br)ccc2[nH]1 (stereo not drawn),mreB,"ATPase activity, inhibitor, absorbance",,,IC50,120 µM
Cc1cc(/C=C/C#N)cc(C)c1Nc1ccnc(Nc2ccc(C#N)cc2)n1,pol,"binding, SPR",,,Kd,16 µM
CCOC(=O)C(CC)(CCCSCCOCCOCCOCCNC(=O)OC(C)(C)C)NC(=O)c1ccc(C2CC2)c(Cc2ccc(F)cc2)n1 (stereo not drawn),Cnr2,"cAMP, agonist",,,EC50,21 nM
Cc1nc([C@@](C)(CC2CC2)NC(=O)c2cc(OCC(F)(F)F)c(C3CC3)cn2)no1,Cnr2,"cAMP, agonist",,,EC50,3 nM
O=P(O)(O)Oc1ccccc1OP(=O)(O)O,"Signal transducer and activator of transcription 5B, SH2 (STAT5B, Homo sapiens, UniProt P51692)","ligand displacement, FP",,,IC50,1.95 µM
CCOC(=O)[C@](CC)(CCC[S+]([O-])CCOCCOCCNC(=O)OC(C)(C)C)NC(=O)c1ccc(C2CC2)c(Cc2ccc(F)cc2)n1 (stereo partly drawn),Cnr2,"ligand displacement, radioligand",,cell membranes,Ki,0.09 µM
O=[As](O)(O)c1ccc(Cc2ccc([As](=O)(O)O)cc2)cc1,"Autotaxin (ENPP2, Homo sapiens, UniProt Q13822)","enzyme activity, inhibitor, absorbance",,,Ki,0.0475 µM
Cc1ccnc2c1NC(=O)c1cccnc1N2C1CC1,pol,"binding, SPR",,,Kd,185 µM
CCCCCCC(C)(C)c1ccc([C@@H]2C[C@H](O)CC[C@H]2CCCO)c(O)c1,Cnr2,"cAMP, agonist",,,EC50,0.05 nM
CCCCNNC(=O)c1ccc(Br)cc1,"Histone deacetylase 4 (HDAC4, Homo sapiens, UniProt P56524)","enzyme activity, inhibitor, fluorescence",,,IC50,> 100 µM
CC[C@H]1NC(=O)[C@@H]2CSC(=N2)[C@H](Cc2ccccc2)N(C)C(=O)[C@@H]2CCCN2C(=O)[C@H](C(C)C)N(C)C(=O)[C@H](Cc2ccccc2)OC(=O)[C@H](C)[C@@H](C)NC(=O)[C@@H]([C@@H](C)O)NC(=O)[C@@H](CC(C)C)N(C)C(=O)[C@@H]2CSC1=N2,CTSL,"enzyme activity, inhibitor",,,IC50,20.4 µM
NC1CCCCc2c1[nH]c1ccc(Br)cc21 (stereo not drawn),mreB,"ATPase activity, inhibitor, absorbance",,,IC50,44 µM
CCCc1ccc(-c2ccc([C@@H](CO)C(=O)N[C@H](C)c3ccccc3)cc2)cc1,G protein-coupled receptor 88,"cAMP, agonist, TR-FRET",,,EC50,138 nM
NC(=O)[C@@H]1CC(F)(F)CN1C(=O)c1ccc(N2CC(F)(F)C2)c(OCC2CC2)n1,Cnr2,"ligand displacement, radioligand",,cell membranes,Ki,0.189 µM
NC1CCCCc2c1[nH]c1cc(Cl)c(Cl)cc21 (stereo not drawn),mreB,"ATPase activity, inhibitor, absorbance",,,IC50,29 µM
CCOC(=O)C(CC)(CCCSCCOCCOCCNc1ccc([N+](=O)[O-])c2nonc12)NC(=O)c1ccc(C2CC2)c(Cc2ccc(F)cc2)n1 (racemic),Cnr2,"cAMP, agonist",,,EC50,102 nM
CC(C)C[C@H](NC(=O)[C@H]1O[C@@H]1C(=O)O)C(=O)NCCCCN=C(N)N,CTSL,"enzyme activity, inhibitor",,,IC50,0.000238 µM
C=CC(O)CO (stereo not drawn),"Cytochrome P450 2E1 (Cyp2e1, Rattus norvegicus, UniProt P05182)","enzyme activity, inhibitor","Fischer 344 rat, liver microsomes",30 min,IC50,1000 µM
C[C@]12CC[C@@H]3c4ccc(O)cc4CC[C@H]3[C@@H]1CC[C@@H]2O,"Protein disulfide-isomerase (P4HB, Homo sapiens, UniProt P07237)","binding, radioligand",,,Kd,1.5 µM
